ChEMBL document CHEMBL1145563, “Monoglycerides from the brown alga Sargassum sagamianum: Isolation, synthesis, and biological activity” (Bioorg Med Chem Lett, 2008)

Legend:
[1] = target: T1, Phospholipase A2, membrane associated (Homo sapiens) (UniProt P14555); experiment: Inhibition of sPLA2-2A at 10 uM by coupled enzyme assay
T1 sequence (whole entry): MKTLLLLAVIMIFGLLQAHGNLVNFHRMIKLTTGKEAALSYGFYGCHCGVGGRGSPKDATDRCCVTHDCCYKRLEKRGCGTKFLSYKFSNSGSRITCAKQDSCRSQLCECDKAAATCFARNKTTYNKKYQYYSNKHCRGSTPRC
Method in brief: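 Phospholipase A2 activity measured by a coupled enzyme assay with DL-PC as substrate and lipoxygenase as the coupling enzyme. Percent inhibition given as mean of three experiments.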

[2] = target: T2, Prostaglandin G/H synthase 2 (Homo sapiens) (UniProt P35354); experiment: Inhibition of COX2 at 50 uM
T2 sequence (whole entry): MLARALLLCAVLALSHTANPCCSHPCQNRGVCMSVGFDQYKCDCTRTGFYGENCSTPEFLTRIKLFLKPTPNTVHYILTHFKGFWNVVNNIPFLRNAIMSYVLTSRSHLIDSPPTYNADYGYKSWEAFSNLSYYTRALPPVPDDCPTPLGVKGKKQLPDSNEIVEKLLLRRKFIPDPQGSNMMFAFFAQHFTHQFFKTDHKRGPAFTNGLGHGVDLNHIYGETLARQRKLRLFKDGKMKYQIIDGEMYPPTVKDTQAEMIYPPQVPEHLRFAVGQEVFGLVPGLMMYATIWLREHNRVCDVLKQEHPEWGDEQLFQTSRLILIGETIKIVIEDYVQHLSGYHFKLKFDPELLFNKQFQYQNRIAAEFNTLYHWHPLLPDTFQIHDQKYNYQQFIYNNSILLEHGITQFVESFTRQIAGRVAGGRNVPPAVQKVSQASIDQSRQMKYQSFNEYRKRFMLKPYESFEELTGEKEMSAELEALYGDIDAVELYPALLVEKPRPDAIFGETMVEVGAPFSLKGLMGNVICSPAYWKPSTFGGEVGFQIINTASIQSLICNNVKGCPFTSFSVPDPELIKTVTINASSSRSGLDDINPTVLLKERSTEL
Method in brief: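 COX-2 activity followed as PGE2 in the medium, measured in triplicate by enzyme immunoassay: samples, enzymatic tracer and specific antiserum incubated overnight at 4 °C, plates washed, Ellman's reagent added, absorbance at 414 nm read after 1–3 h. PGE2 read from a 50–0.39 pg/mL standard curve. Percent inhibition given as mean of three experiments.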

| inhibition [1] | inhibition [2] | SMILES |
| --- | --- | --- |
| 32.8% | 16.5% | CCCCCCCCCCCCCCCCCC(=O)OCC(O)CO (stereo unspecified) |
| 32% |  | CC/C=C\C/C=C\C/C=C\CCCCCCCC(=O)OCC(O)CO (stereo unspecified) |
| 37.4% | 92.9% | CC/C=C/C/C=C/C/C=C/C/C=C\C/C=C/CCCCCC(=O)OCC(O)CO (stereo unspecified) |
| 41.7% | 74.2% | CC/C=C/C/C=C/C/C=C/C/C=C\C/C=C/C/C=C/CCC(=O)OCC(O)CO (stereo unspecified) |
| 37.9% | 86.8% | CCCCC/C=C/C/C=C/C/C=C\C/C=C/CCCCCC(=O)OCC(O)CO (stereo unspecified) |
| 38.1% | 20.5% | CCCCC/C=C/C/C=C\CCCCCCCC(=O)OCC(O)CO (stereo unspecified) |
| 26.1% | 35.6% | CC/C=C/C/C=C/C/C=C\C/C=C/CCCCC(=O)OC[C@@H](O)CO |
| 53.9% |  | CCCCC/C=C/C/C=C\C/C=C/CCCCCCC(=O)OCC(O)CO (stereo unspecified) |

| SMILES | inhibition [1] | inhibition [2] |
| --- | --- | --- |
| CCCCCCCC/C=C\CCCCCCCC(=O)OCC(O)CO (stereo unspecified) | 60.6% | 24.7% |
| CCCCC/C=C/C/C=C\C/C=C/C/C=C/CCCC(=O)OCC(O)CO (stereo unspecified) | 33.6% |  |
| CC/C=C/C/C=C/C/C=C\C/C=C/C/C=C/CCCC(=O)OCC(O)CO (stereo unspecified) | 37.4% | 71.9% |
| CCCCC/C=C\C/C=C\C/C=C\CCCCC(=O)OCC(O)CO (stereo unspecified) | 38.8% | -6.5% |
